# TPT1 inh = blocks Candida albicans tRNA 2'-phosphotransferase | inhibition, % at 5 µM | AID 1962 | hit rate 0.81% among 300,000 | recombinant caTPT1, FP RNA substrate dephosphorylation;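 active = inhibition above the mean of all tested compounds plus 3 SD, set per screening campaign, cut at about 24% in these data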
# Rpn11 block = blocks the human proteasome subunit Rpn11; O00487; human 26S proteasome, Ub4-pepOG fluorescence polarization; 20S core pre-blocked with epoxomicin; inhibition, % at 20 µM; hit rate 0.59% among 360,000; AID 588493;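 active = inhibition at 20 µM, scaled to each plate's controls, above about 33%, limit read from the data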
# Target sequence (O00487 whole entry, looked up): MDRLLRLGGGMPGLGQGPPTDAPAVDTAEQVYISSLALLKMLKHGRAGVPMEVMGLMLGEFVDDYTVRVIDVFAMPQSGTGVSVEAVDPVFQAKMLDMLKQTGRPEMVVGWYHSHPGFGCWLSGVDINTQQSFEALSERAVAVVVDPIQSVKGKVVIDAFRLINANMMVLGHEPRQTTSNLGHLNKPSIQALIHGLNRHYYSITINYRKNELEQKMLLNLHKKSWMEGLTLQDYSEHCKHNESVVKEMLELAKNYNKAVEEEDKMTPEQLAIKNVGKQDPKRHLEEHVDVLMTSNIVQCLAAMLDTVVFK
# HNF4A DNA FP = change in binding of human HNF4 alpha to DNA; P41235; HNF4a-FITC DNA binding, fluorescence polarization, 1 h; activity change, % at 10 µM; hit rate 0.3% among 360,000; AID 1224865; in the data active = activity change above about 30%, passing the limit was not always enough
# CSN inh = CSN deneddylation inhibition | Q92905 | Purified CSN, SCF-Nedd8-OG deneddylation, fluorescence polarization | inhibition, % at 12.5 µM | hit rate 0.38% among 360,000;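 active = pattern-corrected inhibition above about 35%, with an unprinted fluorescence ratio check between 0.5 and 1.5, limit read from the data, passing the limit was not always enough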
#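 Schedule: reaction 90 min, room temperature / Assay system: HEK293T-derived human Csn5 enzyme / Input: Csn5 at 0.24 nM final / Measure: inhibition of Csn5 cleavage, % / Control set: substrate-only high control, full reaction low control / Technique: fluorescence polarization of the substrate / Buffer or medium: Tris/NaCl/DTT buffer, pH 7.5 / Reagent: SCFSkp2-Nedd8OG substrate at 10 nM final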
# ATG4B inh = inhibitors of human ATG4B cysteine protease. Q9Y4P1. ATG4B cleavage of LC3-PLA2, NBD-HPC fluorescence, 1 h. inhibition, % at 8.33 µM. hit rate 0.51% among 340,000; in the data active = inhibition above about 40%
# SENP1 inh = SENP1 (human) catalytic domain inhibition; Q9P0U3; recombinant SENP1 catalytic domain, CyPet-SUMO1-YPet FRET cleavage; inhibition, % at 10 µM; hit rate 0.21% among 360,000; AID 624204;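 active = inhibition at least 30% at 10 µM, raw YFP signal under a set limit, fluorescence ratio 0.5 to 1.5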
# Target sequence (Q9P0U3 419-644 limits assumed): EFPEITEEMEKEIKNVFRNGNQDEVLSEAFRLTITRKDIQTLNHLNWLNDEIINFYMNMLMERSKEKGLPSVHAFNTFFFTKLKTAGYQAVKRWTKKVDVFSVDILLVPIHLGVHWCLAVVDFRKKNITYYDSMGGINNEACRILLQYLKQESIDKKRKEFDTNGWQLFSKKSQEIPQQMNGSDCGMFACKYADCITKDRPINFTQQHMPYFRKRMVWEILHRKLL
#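 Test system: hSENP1 catalytic domain, recombinant; Amount: 20 pM final SENP1 enzyme; Medium: Tris pH 8 buffer plus EDTA, NaCl, BME, BSA, NP40, catalase; Schedule: 50 min enzyme reaction, room temperature, light-protected; Technique: FRET fluorescence in CFP and YFP emission channels; Controls: no-enzyme wells low, DMSO-plus-enzyme wells high control.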
# CSN deneddyl val = validation of inhibitors of human CSN-mediated cullin deneddylation. shares compounds with CSN inh. Csn5 deneddylation of SCF-Nedd8OG, fluorescence polarization, 90 min. inhibition, % at 16.6 µM. hit rate 62% among 540; in the data active = inhibition above about 50%
# MMP-2 counter = blocks human MMP-2 in a CSN deneddylation counter-screen; shares compounds with CSN inh; recombinant MMP-2, FRET substrate fluorescence, 60 min; inhibition, % at 16.6 µM; hit rate 33% among 540; AID 720655;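 active = corrected plate-normalized z-score of 5 or more, or -5 or less, or inhibition of 15% or more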
# Thrombin counter = thrombin (bovine) inhibition, counter-screen for CSN hits. inhibition, % at 16.6 µM. AID 720656. hit rate 49% among 540. bovine thrombin cleavage of Ub4-pepOG, fluorescence polarization. shares compounds with CSN inh;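 active = inhibition at or above a set limit, with a fluorescence interference ratio between 0.5 and a set maximum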
# A number is an active result; i = inactive; nt = no result given. An excerpt weighted towards active compounds, which were near 2% of everything screened.
SMILES,TPT1 inh,Rpn11 block,HNF4A DNA FP,CSN inh,ATG4B inh,SENP1 inh,CSN deneddyl val,MMP-2 counter,Thrombin counter
O=C(/C=C/c1ccco1)Nc1ccc2nc3n(c(=O)c2c1)CCCC3,i,i,i,i,i,i,nt,nt,nt
COc1ccc(C(CNC(=O)Nc2ccc(Cl)cc2)N2CCN(C)CC2)cc1 (stereo not given),i,i,i,i,i,i,nt,nt,nt
O=C(Nc1ccncc1)c1ccc(S(=O)(=O)Nc2ccccc2)cc1,i,i,i,i,i,i,nt,nt,nt
CC(O)CC(=O)OC[C@]12CC[C@H]3[C@@](C)(CC[C@H]4C(C)(C)CCC[C@]34C)[C@@H]1CC(C1=CC(=O)OC1O)O2 (stereo not given in full),nt,i,i,46,nt,i,i,i,i
Cc1ccc(OCC(=O)NNC(=O)CCc2ccccc2)cc1,i,i,i,i,i,i,nt,nt,nt
CC(=O)/C(=N\Nc1ccccc1)Sc1cccc2cccnc12,i,i,i,i,i,i,nt,nt,nt
Cc1cc(/C=C2\SC(=S)N(Cc3ccco3)C2=O)c(C)n1-c1cccnc1,nt,nt,i,79,i,i,nt,i,i
COc1ccc(NC(=S)Nc2ccc3nsnc3c2)cc1,i,i,i,49,i,i,94,30,i
Cc1cc(C)c(S(=O)(=O)c2ccccc2Cl)c(=O)[nH]1,i,i,i,i,i,i,nt,nt,nt
CC(NC(=O)CSc1nc2sc3c(c2c(=O)n1-c1ccccc1)CCCC3)c1ccccc1 (stereo not given),i,i,i,i,i,i,nt,nt,nt
CCN1/C(=C/c2ccc3cc(C)ccc3[n+]2CC)Sc2cc(C)ccc21,nt,nt,109,56,i,i,60,i,i
Cn1cccc1CC(=O)N/N=C/C=C/c1ccccc1,i,i,i,i,i,i,nt,nt,nt
COc1ccc(NC(=O)COC(=O)C2COc3ccccc3O2)cc1OC (stereo not given),nt,i,i,i,nt,i,nt,nt,nt
O=C(CSc1nc(-c2ccccc2)nc2c1Cc1ccccc1O2)Nc1ccc(C(=O)O)cc1,nt,51,i,48,i,i,60,20,i
Cc1cc2nc(-c3ccc4c(c3)CCC4)ccn2n1,i,i,i,i,i,i,nt,nt,nt
CN(C)/C=C/C(=O)c1ccc(OCCN(C)c2ccccn2)cc1,i,i,i,i,i,i,nt,nt,nt
CCOc1ccc(NC(=S)Nc2ccc3nsnc3c2)cc1,i,i,i,44,i,i,95,35,i
CC(C)c1ccc(NC2CCCN(C(=O)c3cscn3)C2)cc1 (stereo not given),nt,i,i,i,i,i,nt,nt,nt
CCOc1ccc(C(=O)CCC(=O)NCC(=O)Nc2ccc(F)c(F)c2F)cc1,nt,i,i,i,nt,i,nt,nt,nt
COc1ccccc1CNC(=O)COC(=O)c1cc(-c2ccco2)nc2ccccc12,i,i,i,49,i,i,nt,i,i
CCOC(=O)c1sc2nc3c(SCC(=O)O)cc(C(=O)c4cc(F)ccc4O)cn3c(=O)c2c1C,i,58,i,76,i,i,i,34,i
[O-][n+]1ccc(CC(O)(C(F)(F)F)C(F)(F)F)cc1,nt,i,i,i,nt,i,nt,nt,nt
CC(=O)N(C(C)=O)c1ccc2c(c1)OCCO2,nt,i,i,i,nt,i,nt,nt,nt
Cc1cccc(N2CCN(C(=S)Nc3ccc4nc(N5CCN(C)CC5)cc(C)c4c3)CC2)c1C,nt,i,59,36,i,i,97,i,i
CCN(CC)C(=O)c1sc2nc(-c3cccs3)cc(-c3cccs3)c2c1N,i,i,i,i,i,i,nt,nt,nt
SMILES,TPT1 inh,Rpn11 block,HNF4A DNA FP,CSN inh,ATG4B inh,SENP1 inh,CSN deneddyl val,MMP-2 counter,Thrombin counter
CCN1/C(=C/c2ccc3cc(C)ccc3[n+]2C)Sc2ccc3sccc3c21,nt,108,i,137,i,44,i,i,67
CSc1ccc(C2C(C#N)=C(N)Oc3c2ccc(=O)c2c(C)oc(C)c32)cc1 (stereo not given),40,nt,i,49,i,i,95,i,i
O=c1[nH]c(Nc2ccccc2)cc2cc(Br)ccc12,i,i,i,49,i,i,61,i,i
Nc1ccc2c(O)cc(S(=O)(=O)O)cc2c1,nt,i,i,36,i,i,94,16,i
Fc1ccc(Nc2nc(NCc3cccs3)nc3ccsc23)cc1,nt,i,i,i,nt,i,nt,nt,nt
COc1ccc(C(C)NC(=S)NCc2ccc(F)cc2)cc1OC (stereo not given),i,i,i,i,i,i,nt,nt,nt
O=C(Nc1ccc(Nc2ccncc2)cc1)c1ccc(Nc2ccnc3ccc([N+](=O)[O-])cc23)cc1[N+](=O)[O-],i,i,i,54,i,i,nt,36,i
O=[N+]([O-])c1cc(Cl)ccc1Sc1cccc2cccnc12,i,i,i,i,i,i,nt,nt,nt
CC(=O)c1c(O)c(C)c(O)c2c1OC1=CC(=O)/C(=C(/C)N)C(=O)C12C (stereo not given),nt,i,i,i,nt,i,nt,nt,nt
O=c1c2cc(Br)cc(Br)c2oc2nc3n(c(=O)c12)CCCS3,i,nt,nt,nt,nt,nt,nt,nt,nt
COc1ccc(N=C2NC(=O)/C(=C\C=C\c3ccco3)S2)cc1,nt,i,i,46,i,i,84,i,i
COc1ccc2cc(C(c3nnnn3Cc3ccccc3)N3CCCCCC3)c(=O)[nH]c2c1 (stereo not given),i,i,i,i,i,i,nt,nt,nt
CCC(=O)Nc1ccc(C(=O)COC(=O)c2nc3nccc(C)n3n2)cc1,nt,i,i,44,i,i,nt,i,i
Cc1cccc(N=C2NC(=O)/C(=C/C=C/c3ccco3)S2)c1,i,i,i,53,i,i,88,i,i
C=CCn1c(SCc2cc([N+](=O)[O-])cc3c2OCOC3)nc2cc(C(=O)O)ccc2c1=O,i,i,i,i,i,i,nt,nt,nt
O=C(NCCN1C(=O)S/C(=C\c2ccc(OC(F)F)cc2)C1=O)c1cnccn1,i,i,i,i,i,i,nt,nt,nt
Cc1ccc(SC2=C(N(C)C)C(=O)c3ccccc3C2=O)cc1,nt,i,i,i,i,i,nt,nt,nt
COc1ccc(NC(=O)C(c2ccccc2)n2c(=O)c(-c3cc4ccccc4[nH]3)nc3ccccc32)cc1 (stereo not given),nt,nt,i,i,nt,i,nt,nt,nt
Cc1ccc(C2=NOC(=O)/C2=C\C=C\c2ccccc2)cc1,nt,i,i,35,i,i,103,i,i
